Experimental data pooled from the literature.
Lines come from different studies, so protocols differ.
Organism: Staphylococcus aureus
Effect on: microbial growth

Compound | technique | strain | setting | MIC
CC(C)(C)c1cc(NC(=O)Nc2ccc(Oc3ccncc3)cc2)no1 |  | NCTC8325 |  | 100 µM
COc1ccc(-c2nc3ccccc3[nH]2)cc1O | broth dilution | ATCC43300 MRSA | drug-resistant strain | 256 µg/mL
COC(=O)c1cc(-c2cccc(NC(=O)Nc3ccc(C(F)(F)F)cc3)c2)on1 | broth dilution | ATCC29213 |  | 8 to 16 µg/mL
CCOc1cc(-c2nc3ccccc3[nH]2)ccc1O | broth dilution | ATCC43300 MRSA | drug-resistant strain | 256 µg/mL
COC(=O)c1cc(-c2cccc(NC(=O)Nc3cccc(C(F)(F)F)c3)c2)on1 | broth dilution | ATCC29213 |  | > 64 µg/mL
C[C@@H](O)[C@H]1C(=O)N2C(C(=O)O)=C(S[C@@H]3CN[C@H](C(=O)N(C)C)C3)[C@H](C)[C@H]12 |  | USA300 |  | 1 µg/mL
O=C(Nc1ccc(Cl)c(C(F)(F)F)c1)N1CCCCC1 |  | NCTC8325 |  | 30 µM
COC(=O)c1cc(-c2cccc(NC(=S)Nc3ccc([N+](=O)[O-])cc3)c2)on1 | broth dilution | ATCC29213 |  | > 64 µg/mL
CO[C@H]1/C=C/O[C@@]2(C)Oc3c(C)c(O)c4c(O)c(c(/C=N/N5CCN(C)CC5)c(O)c4c3C2=O)NC(=O)/C(C)=C\C=C\[C@H](C)[C@H](O)[C@@H](C)[C@@H](O)[C@@H](C)[C@H](OC(C)=O)[C@@H]1C |  | NEWMAN |  | 0.12 µg/mL
COC(=O)c1cc(-c2cccc(NC(=O)Nc3ccccc3)c2)on1 | broth dilution | ATCC29213 |  | > 64 µg/mL
C=CCn1c(-c2ccc([N+](=O)[O-])cc2)nc2ccc(C)cc21 | broth dilution | ATCC43300 MRSA | drug-resistant strain | 64 µg/mL
c1ccc(CCOC2CCCc3c2[nH]c2ccccc32)cc1 (stereo not drawn) | broth dilution | ATCC29213 |  | > 16 µg/mL
Cc1ccc2nc(-c3ccc([N+](=O)[O-])cc3)n(Cc3ccc(Cl)cc3)c2c1 | broth dilution | ATCC43300 MRSA | drug-resistant strain | 8 µg/mL
CCCCCCCCCCCCCCCC(=O)N(C)[C@H](CO)C(=O)N[C@H](C)C(=O)NCC(=O)N(C)[C@@H]1C(=O)N[C@@H](C)C(=O)N[C@H](C(=O)O)Cc2ccc(O)c(c2)-c2cc1ccc2O |  | MRSA |  | 25 µg/mL
Cc1cc(Cl)ccc1-c1ccc(/C=C2\SC(=S)N(CC(=O)O)C2=O)o1 | broth dilution | MRSA USA300 | drug-resistant strain | 8 to 64 µg/mL
O=C(CCCCCCCCCCOc1ccccc1)NP(=O)(O)O |  | ATCC33591 MRSA | drug-resistant strain | 100 µg/mL
CN[C@H](CC(C)C)C(=O)N[C@H]1C(=O)N[C@@H](CC(N)=O)C(=O)N[C@H]2C(=O)N[C@H]3C(=O)N[C@H](C(=O)N[C@H](C(=O)O)c4cc(O)cc(O)c4-c4cc3ccc4O)[C@H](O)c3ccc(c(Cl)c3)Oc3cc2cc(c3O[C@@H]2O[C@H](CO)[C@@H](O)[C@H](O)[C@H]2O[C@H]2C[C@](C)(N)[C@H](O)[C@H](C)O2)Oc2ccc(cc2Cl)[C@H]1O | broth dilution | ATCCBAA41 | drug-resistant strain | 1 µg/mL
CN[C@H](CC(C)C)C(=O)N[C@H]1C(=O)N[C@@H](CC(N)=O)C(=O)N[C@H]2C(=O)N[C@H]3C(=O)N[C@H](C(=O)N[C@H](C(=O)O)c4cc(O)cc(O)c4-c4cc3ccc4O)[C@H](O)c3ccc(c(Cl)c3)Oc3cc2cc(c3O[C@@H]2O[C@H](CO)[C@@H](O)[C@H](O)[C@H]2O[C@H]2C[C@](C)(N)[C@H](O)[C@H](C)O2)Oc2ccc(cc2Cl)[C@H]1O |  | VRSA | drug-resistant strain | > 16 µg/mL

Compound | technique | strain | setting | MIC
Clc1ccc(-c2nc3ccccc3n2Cc2ccccc2)cc1Cl | broth dilution | ATCC43300 MRSA | drug-resistant strain | 16 µg/mL
CO[C@H]1[C@H](O[C@H]([C@H]2O[C@@H](n3ccc(=O)[nH]c3=O)[C@H](O)[C@@H]2O)[C@H](NCCCNC(=O)[C@@H](NC(=O)[C@@H](NC(=O)N[C@H](C(=O)O)C(C)C)[C@@H]2CCN=C(N)N2)[C@@H](OC(=O)CCCCCCC(C)C)C(C)C)C(=O)O)O[C@H](CN)[C@H]1O |  | NEWMAN |  | > 32 µg/mL
CCOC(=O)c1cc(-c2cccc(NC(=O)Nc3ccc(Cl)c(Cl)c3)c2)on1 | broth dilution | ATCC29213 |  | > 64 µg/mL
NC[C@H]1O[C@H](O[C@H]2[C@H](O)[C@@H](O[C@H]3O[C@H](CO)[C@@H](O)[C@H](N)[C@H]3O)[C@H](N)C[C@@H]2N)[C@H](O)[C@@H](O)[C@@H]1O |  | USA300 |  | 256 µg/mL
CN[C@H](CC(C)C)C(=O)N[C@H]1C(=O)N[C@@H](CC(N)=O)C(=O)N[C@H]2C(=O)N[C@H]3C(=O)N[C@H](C(=O)N[C@H](C(=O)O)c4cc(O)cc(O)c4-c4cc3ccc4O)[C@H](O)c3ccc(c(Cl)c3)Oc3cc2cc(c3O[C@@H]2O[C@H](CO)[C@@H](O)[C@H](O)[C@H]2O[C@H]2C[C@](C)(N)[C@H](O)[C@H](C)O2)Oc2ccc(cc2Cl)[C@H]1O | broth dilution | BAA44 MRSA | drug-resistant strain | 0.59 µM
O=C(O)c1cn(C2CC2)c2cc(N3CCNCC3)c(F)cc2c1=O | broth dilution | ATCC43300 MRSA | drug-resistant strain | 16 µg/mL
CC1(C)CC[C@]2(C(=O)O)CC[C@]3(C)C(=CC[C@@H]4[C@@]5(C)CC[C@H](O)C(C)(C)[C@@H]5CC[C@]43C)[C@@H]2C1 |  | USA300 |  | 256 µg/mL
COc1ccc(Cc2cnc(N)nc2N)cc1OC | broth dilution |  |  | ~50 µM
CCCCCC/C=C\CCCCCCCCCC(=O)CP(=O)(O)O |  | ATCC33591 MRSA | drug-resistant strain | 100 µg/mL
Cc1ccc2nc(-c3ccccc3O)[nH]c2c1 | broth dilution | ATCC43300 MRSA | drug-resistant strain | 256 µg/mL
COC(=O)c1cc(-c2ccc(NC(=O)Nc3ccc(Cl)c(Cl)c3)cc2)on1 | broth dilution | ATCC29213 |  | > 64 µg/mL
CC(=O)Nc1c2sscc-2[nH]c1=O |  | BAA1556 MRSA | drug-resistant strain | 5 µM
CCOc1ccc(-c2nc3ccccc3[nH]2)cc1 | broth dilution | ATCC43300 MRSA | drug-resistant strain | 512 µg/mL
COC(=O)c1cc(-c2cccc(NC(=O)Nc3ccc(C)c(Cl)c3)c2)on1 | broth dilution | ATCC29213 |  | > 64 µg/mL
CN[C@H](CC(C)C)C(=O)N[C@H]1C(=O)N[C@@H](CC(N)=O)C(=O)N[C@H]2C(=O)N[C@H]3C(=O)N[C@H](C(=O)N[C@H](C(=O)O)c4cc(O)cc(O)c4-c4cc3ccc4O)[C@H](O)c3ccc(c(Cl)c3)Oc3cc2cc(c3O[C@@H]2O[C@H](CO)[C@@H](O)[C@H](O)[C@H]2O[C@H]2C[C@](C)(N)[C@H](O)[C@H](C)O2)Oc2ccc(cc2Cl)[C@H]1O |  | UAMS1 |  | 1 µg/mL
CCC(CC)c1cc(CCN2CCCN(Cc3ccc(C(F)(F)F)cc3)CC2)nc(-c2ccncc2)n1 |  | ATCCBAA1720 | drug-resistant strain, clinical isolate | 6 µg/mL
O=C(CCCCCCCCCCOc1ccccc1)CP(=O)(O)O |  | ATCC33591 MRSA | drug-resistant strain | 100 µg/mL
COC(=O)c1cc(-c2cccc(NC(=S)Nc3ccccc3Cl)c2)on1 | broth dilution | ATCC29213 |  | > 64 µg/mL
